Compound activity (PubChem BioAssay)
An excerpt weighted towards active compounds, which were near 4.6% of everything screened.
GPR7 antag – antagonists of human GPR7 (neuropeptides B/W receptor 1); GPR7-expressing cells, fluorescence antagonist assay; inhibition, % at 4.4 µM; AID 1861; 1.1% of 290,000 active; in the data active = inhibition above about 16%, passing the limit was not always enough;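 note: cells stimulated with the agonist NPW; 0% = agonist with vehicle and 100% = vehicle without agonist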
Target sequence (P48145 whole entry, looked up): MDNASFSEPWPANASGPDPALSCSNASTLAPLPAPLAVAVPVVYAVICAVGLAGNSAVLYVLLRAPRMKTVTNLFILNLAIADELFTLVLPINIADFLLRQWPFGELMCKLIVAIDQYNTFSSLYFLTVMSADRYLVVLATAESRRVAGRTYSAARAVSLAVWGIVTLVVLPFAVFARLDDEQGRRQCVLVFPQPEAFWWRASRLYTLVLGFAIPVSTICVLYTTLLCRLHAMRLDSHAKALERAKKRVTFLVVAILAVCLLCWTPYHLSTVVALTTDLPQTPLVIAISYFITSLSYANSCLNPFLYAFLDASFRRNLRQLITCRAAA
TAAR1 antagonist – human TAAR1 antagonism; Q96RJ0; inhibition, % at 3 µM; 1.5% of 360,000 active; CHO RD-HGA16 TAAR1, Fluo-8 calcium fluorescence, antagonist; AID 624466;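 active = inhibition above a per-plate cutoff, the mean inhibition of test compounds on that plate plus 3 SD, cut at about 49% in these data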;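 note: 0% = DMSO plus EC80 beta-PEA response and 100% = DMSO alone without agonist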
Target sequence (Q96RJ0 whole entry, looked up): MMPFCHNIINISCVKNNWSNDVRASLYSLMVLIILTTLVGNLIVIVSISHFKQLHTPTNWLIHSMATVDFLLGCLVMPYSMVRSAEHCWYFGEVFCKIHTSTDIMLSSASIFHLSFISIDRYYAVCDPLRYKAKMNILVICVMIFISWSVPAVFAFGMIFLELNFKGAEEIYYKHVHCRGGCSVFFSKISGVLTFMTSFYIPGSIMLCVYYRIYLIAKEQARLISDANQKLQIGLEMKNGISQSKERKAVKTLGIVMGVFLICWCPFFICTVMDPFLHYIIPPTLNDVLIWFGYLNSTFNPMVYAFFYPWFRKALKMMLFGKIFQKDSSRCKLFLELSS
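Test system – hTAAR1-expressing CHO RD-HGA16 cells, Gα16-coupled · Also added – β-PEA at EC80 concentration, post-compound challenge · Compound – 3 µM, single point · Incubation – dye loading 75 min at 37 °C, then 30 min room temperature · Measured by – Fluo-8 intracellular calcium dye fluorescence, real-time kinetic reads · Benchmarks – vehicle and agonist controls · Replicates – singlicate, one well per test compound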
TAAR1 ag – agonists of human TAAR1 | 0.99% of 360,000 active | CHO RD-HGA16 TAAR1, Fluo-8 calcium fluorescence; vehicle wells 0%, saturating PEA agonist 100% | activation, % at 3 µM | Q96RJ0;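 active = activation above the mean activation of all test compounds in the run plus 3 SD, cut at about 38% in these data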
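System: CHO RD-HGA16 cells carrying human TAAR1 plus Gα16; Incubation: 17-24 h seeding, 75 min 37 °C dye, 30 min RT; Measured by: Fluo-8 fluorescence, 5 s baseline then 140 s kinetic read; Control set: DMSO and PEA EC100; Replication: single well for each compound.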
OX1R antag-1 – blocks the human orexin 1 receptor; 1.8% of 330,000 active; OX1R-expressing cells, FRET antagonist read-out; inhibition, % at 6.6 µM; in the data active = inhibition mostly above about 38%, no sharp cut-off; inactive = mostly below about 40%;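 note: 0% = agonist challenge alone and 100% = reference antagonist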
CHO parental Ca – counter-screen: ATP calcium response change in parental CHO cells; inhibition, % at 5.6 µM; AID 463079; 0.63% of 330,000 active; parental CHO-K1, ATP-induced calcium, Fluo-8 fluorescence;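 active = inhibition above that plate's mean sample inhibition plus 3 SD, cut at about 26% in these data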;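 note: 0% = ATP-challenged DMSO wells and 100% = DMSO wells without ATP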
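Material: parental CHO cells / Compound: single nominal dose of 5.6 µM per compound / Signal: Fluo-8 fluorescence / Replicates: singlicate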
OX1R antag-2 – blocks the human orexin 1 receptor. CHO/OX1R cells, Fluo-8 calcium fluorescence, orexin A. 0.43% of 330,000 active. O43613. inhibition, % at 5 µM;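 active = inhibition above its plate's threshold, mean inhibition of all tested compounds on the plate plus 3 SD, cut at about 37% in these data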;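 note: 0% = orexin A challenge wells and 100% = SB-334867-A antagonist wells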
TAAR1 ag confirm – human TAAR1 agonism, confirmed; shares compounds with TAAR1 ag; CHO RD-HGA16 TAAR1, Fluo-8 calcium fluorescence; scaled: DMSO 0%, maximal phenethylamine 100%; activation, % at 3 µM; 82% of 2,400 active; AID 651783;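 active = activation above a cutoff set at the run's mean compound activation plus 3 SD, cut at about 39% in these data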
Ga16 ag counter – nonselective agonism, TAAR1 counter-screen. AID 651787. activation, % at 3 µM. shares compounds with TAAR1 ag. CHO-Ga16 parental, Fluo-8 calcium fluorescence; normalized to maximal ATP response, DMSO zero. 50% of 2,400 active;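 active = activation above the run cutoff, the mean activation over all tested wells plus 3 SD, cut at about 12% in these data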;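 note: 0% = DMSO wells and 100% = maximal ATP response on the peak over basal ratio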
TAAR1 desens – TAAR1 response desensitization, agonist counter-screen; CHO RD-HGA16 hTAAR1, Fluo-8 calcium, beta-PEA response inhibition; inhibition, % at 3 µM; shares compounds with TAAR1 ag; 46% of 2,400 active;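 active = inhibition above the run cutoff, the mean inhibition of all test compounds plus 3 SD, cut at about 49% in these data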;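 note: beta-PEA stimulus applied at its EC80; loss of beta-PEA calcium signal after compound pretreatment read as receptor desensitization; 0% = DMSO with beta-PEA at EC80 and 100% = DMSO alone without agonist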
Ga16 antag count – counter-screen for TAAR1 agonists: nonselective Ga16 antagonists | shares compounds with TAAR1 ag | CHO-Ga16 ATP-induced calcium, Fluo-8 fluorescence | inhibition, % at 3 µM | 39% of 2,400 active | AID 651952;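 active = inhibition above the plate's mean compound inhibition plus 3 SD, computed per plate, cut at about 22% in these data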;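 note: 0% = EC80 ATP with DMSO and 100% = DMSO wells without ATP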
Numbers without * were called inactive; x = no result shown.

SMILES	GPR7 antag	TAAR1 antagonist	TAAR1 ag	OX1R antag-1	CHO parental Ca	OX1R antag-2	TAAR1 ag confirm	Ga16 ag counter	TAAR1 desens	Ga16 antag count
O=C(NNC(=S)NC(=O)c1ccc(Br)cc1)c1cccc([N+](=O)[O-])c1	15	35	135*	2	1	-2	105*	88*	40	21
OCCNCc1cc(Br)ccc1OCc1ccc(Cl)cc1Cl	21	-7	56*	x	x	x	79*	49*	51*	41*
CC(C)C[C@H]1CN=C(Nc2ccccc2)N1CC1CCCCCC1	x	11	49*	16	-6	-19	29	16*	19	22*
CC(C)C[C@H]1CN=C(Nc2ccccc2)N1CCc1ccc(F)cc1	x	104*	119*	15	57*	75*	127*	80*	102*	72*
COc1ccc(CCNC(=O)/C=C/C(=O)O)cc1	-7	30	62*	3	3	-12	81*	2	50*	5
COc1ccc(NC(=O)N2CCc3ccccc3C2)c(OC)c1	-2	20	44*	12	1	-14	48*	0	-10	-4
COc1ccc(CN2C(=O)[C@@H]3Cc4c([nH]c5ccccc45)C(C)(C)N3C2=O)cc1	x	30	5	6	-3	-13	x	x	x	x
Cc1cn(-c2ccccc2)c(C)c1/C=N\Nc1nc(N2CCOCC2)nc(N2CCOCC2)n1	0	30	19	4	-25	-39	x	x	x	x
COc1ccc(CCNC(=O)Cn2cc(C(F)(F)F)cc(Cl)c2=O)cc1OC	-4	2	1	9	-9	-7	x	x	x	x
CCn1cc(C(=O)N2CCN(c3ccc(F)cc3)CC2)c2cc(OC)c(OC)cc2c1=O	-11	3	-2	14	-15	-17	x	x	x	x
CCCNC(=O)C1(C)CCN(CCC(=O)c2ccc(Br)cc2)C1 (stereo not given)	x	-14	3	x	x	x	x	x	x	x
CCOC(=O)c1nn(-c2cc(C(=O)OC)cc(C(=O)OC)c2)cc1O	-10	7	4	3	-5	0	x	x	x	x
O=[N+]([O-])C1=CC=C2C(=NC3(CCCCC3)N2O)C1=NCCc1ccccc1	0	14	44*	x	x	x	79*	1	50*	4
CCC(C(=O)N1CCC(N2CCCCC2)CC1)n1nc(C)c2sc3ccccc3c2c1=O (stereo not given)	-14	-29	-2	10	-15	-23	x	x	x	x
CCN(CCNCC(O)COc1ccccc1C(C)C)c1cccc(C)c1 (stereo not given)	8	43	73*	-13	31*	-5	79*	20*	58*	39*
CCCCCc1c(-c2ccc(Br)cc2)ncn1CCc1ccccc1OC	x	27	71*	x	x	x	74*	7	48	25*
CC(C)c1cc(C(=O)N/N=C/c2ccco2)n[nH]1	8	4	6	13	0	3	x	x	x	x
CN1CCC(=C(c2ccccc2)c2ccc(Br)cc2)CC1	x	-26	54*	7	-22	-13	63*	34*	17	19
CCCCc1c(-c2ccccc2Br)ncn1CCc1ccccc1OC	x	83*	70*	x	x	x	73*	7	82*	39*
O=C(Nc1ccc(Cl)cc1C(F)(F)F)c1ccc(Cl)cc1	1	31	75*	24	10	-11	20	-1	19	9
O=C(c1cccs1)N1CCN(S(=O)(=O)c2cccc(Cl)c2Cl)CC1	x	-4	2	x	x	x	x	x	x	x
CCOC(=O)C1=C(N)n2c(s/c(=C/c3ccco3)c2=O)=C(C(=O)OC)C1c1ccco1 (stereo not given)	5	33	68*	4	10	4	72*	30*	51*	40*
COc1ccc2c(c1)c(C(=O)CN1CCc3ccccc3C1)c(C)n2C	-13	-10	69*	37	-8	-11	86*	1	33	1
COc1ccc(CN2C(=O)C(C)Nc3ncnc(N4CCc5ccccc5C4)c32)cc1 (stereo not given)	x	16	53*	x	x	x	44*	1	-3	16
NC(Cc1ccc(Cl)cc1)c1csc(Nc2ccc(-c3ccccc3)nn2)n1 (stereo not given)	x	49*	63*	x	x	x	23	25*	24	40*
SMILES	GPR7 antag	TAAR1 antagonist	TAAR1 ag	OX1R antag-1	CHO parental Ca	OX1R antag-2	TAAR1 ag confirm	Ga16 ag counter	TAAR1 desens	Ga16 antag count
Cc1ccc(C)c(NC(=S)N(C)CCc2ccccn2)c1	-8	-9	45*	0	-5	2	39*	0	-2	-1
O=C(O)c1ccc(/C=N/Nc2ccc(F)cc2F)cc1	-15	21	88*	-11	9	-1	44*	21*	12	12
CC1=NN(c2ccccc2)C(=O)/C1=C\C=C1/N(C)c2ccccc2C1(C)C	15	50*	84*	24	28*	42*	67*	45*	57*	49*
COc1ccc(N=C(N)SCc2ccccn2)cc1	12	-18	7	-6	-14	-8	x	x	x	x
Cc1ccccc1C(=O)Nc1nnc([C@@H]2C[C@H](O)[C@@H](CO)O2)s1	x	4	0	x	x	x	x	x	x	x
O=C(NCCc1c[nH]c2ccccc12)/C(=C\c1cccnc1)NC(=O)c1ccco1	2	8	4	14	-9	-6	x	x	x	x
COc1ccc(NC(=O)COC(=O)c2cc(C)oc2C)c([N+](=O)[O-])c1	x	58*	62*	0	11	5	-3	2	7	10
O=S1(=O)CCSC[C@@H](CN2CCOCC2)N1	x	-5	2	x	x	x	x	x	x	x
CC(=O)Nc1cc2cc(NS(=O)(=O)c3ccc(C)cc3)ccc2oc1=O	-15	-39	2	3	-5	-15	x	x	x	x
CCN(CC)CCNC(=O)c1ccc(NC(=O)c2cccc(S(=O)(=O)N3CCc4ccccc43)c2)cc1	x	2	60*	x	x	x	60*	0	39	10
O=C(/C=C/c1ccccc1)Nc1cccc(C(=O)NCc2ccccc2)c1	x	-6	2	x	x	x	x	x	x	x
